Compound activity as filed in PubChem.
Tb MetRS inh – Trypanosoma brucei MetRS inhibition. purified T. brucei MetRS, ATP depletion, Kinase-Glo luminescence. actives 0.4% (n = 360,000). inhibition, % at 11.9 µM;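 active = inhibition above a per-plate cutoff of the control wells' mean inhibition plus 3 SD, cut at about 5.5% in these data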;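 also: 0% = DMSO wells median and 100% = median of wells with control inhibitor compound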
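System: purified T. brucei MetRS enzyme / Detection: Kinase-Glo luciferase luminescence reporting remaining unconsumed ATP / Medium: HEPES buffer with MgCl2, KCl, DTT, spermine, BSA, pyrophosphatase / Replication: singlicate, one well per compound / Evaluation: percent inhibition relative to median high and low control wells / Schedule: 2 h aminoacylation at 25 °C after 15 min preincubation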
A1 inh – inhibitors of the anti-apoptotic protein A1, read as caspase activation | caspase activation, % (concentration not given with the values) | AID 2462 | actives 0.066% (n = 330,000) | MEF A1-2A-BIM cells, Caspase-Glo 3/7 luminescence, 3 h; percent of clofoctol response, vehicle zero;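 active = over half of replicate activation scores above 10%, or exactly half above 10 with the replicate mean above 10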
NALP1 inh – inhibitors of NALP1 inflammasome in yeast. actives 0.61% (n = 280,000). S. cerevisiae NALP1/ASC/caspase-1 growth, X-gal OD620, 72 h. inhibition, % at 10 µM; in the data active = inhibition mostly above about 24%, no sharp cut-off; inactive = mostly below about 32%
MC4R ag barr – activates human MC4R beta-arrestin recruitment; P32245; U2OS MC4R beta-arrestin complementation, luminescence; percent of melanotan II response, DMSO zero; activation, % at 8.9 µM; actives 0.98% (n = 360,000); AID 540308;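 active = activation above a per-plate cutoff, the mean activation of sample wells on that plate plus 3 SD, cut at about 8% in these data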
MC4R antagonist – human MC4R antagonism in cAMP assay. P32245. MC4R-expressing cells, MTII-stimulated cAMP, LANCE TR-FRET. inhibition, % at 6.5 µM. actives 0.48% (n = 360,000);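 active = inhibition above its plate's cutoff, the mean of tested wells on that plate plus 3 SD, cut at about 29% in these data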;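 also: 0% = Melanotan II alone and 100% = Melanotan II plus saturating MCL0020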
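Assay system: human MC4R-expressing U2OS cells; reagent: Melanotan II stimulation of cells; dosing: 6.5 µM single dose; timing: compound 30 min, challenge 1 h, detection 1 h; signal: TR-FRET cAMP assay; replicates: one well per compound, no replicates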
NLRP3 yeast inh – blocks the NALP3 inflammasome reconstituted in yeast | inhibition, % at 10 µM | AID 2825 | actives 0.39% (n = 330,000) | Yeast reconstituted NLRP3/ASC/caspase-1, beta-gal luminescence, 24 h;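 active = inhibition of 50% or more; inactive = inhibition below 50%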;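 also: plate controls were induced DMSO wells for no effect and uninduced yeast grown without galactose for full effect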
MC4R barr ag – human MC4R beta-arrestin agonism confirmation | shares compounds with MC4R ag barr | U2OS MC4R beta-arrestin recruitment, luminescence; scaled DMSO 0%, Melanotan II 100% | activation, % at 8.9 µM | actives 31% (n = 2,400);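 active = mean activation across replicates above the hit cutoff set in the earlier primary screen, cut at about 8% in these data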
MOR-DOR barr ag – OPRM1-OPRD1 heterodimer agonism counter-screen | shares compounds with MC4R ag barr | U2OS PathHunter beta-arrestin, beta-gal luminescence; percent of deltorphin B response, DMSO zero | activation, % at 9.2 µM | actives 5.8% (n = 2,400);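 active = mean activation across replicates exceeds the hit threshold derived in the earlier primary screen, cut at about 18% in these data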;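 also: 100% = deltorphin B at 0.9 µM final and 0% = DMSO alone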
Target sequence (P35372 whole entry, looked up): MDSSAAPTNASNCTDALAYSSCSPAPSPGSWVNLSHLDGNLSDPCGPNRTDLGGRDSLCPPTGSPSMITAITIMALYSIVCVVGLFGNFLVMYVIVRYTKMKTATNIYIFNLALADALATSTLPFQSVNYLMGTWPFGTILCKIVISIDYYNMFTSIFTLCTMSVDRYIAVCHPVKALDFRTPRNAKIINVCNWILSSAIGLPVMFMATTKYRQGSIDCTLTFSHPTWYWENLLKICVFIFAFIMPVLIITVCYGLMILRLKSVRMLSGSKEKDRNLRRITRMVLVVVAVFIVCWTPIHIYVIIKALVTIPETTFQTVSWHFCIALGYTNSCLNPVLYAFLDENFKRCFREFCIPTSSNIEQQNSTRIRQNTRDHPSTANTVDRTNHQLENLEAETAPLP
Target sequence (P41143 whole entry, looked up): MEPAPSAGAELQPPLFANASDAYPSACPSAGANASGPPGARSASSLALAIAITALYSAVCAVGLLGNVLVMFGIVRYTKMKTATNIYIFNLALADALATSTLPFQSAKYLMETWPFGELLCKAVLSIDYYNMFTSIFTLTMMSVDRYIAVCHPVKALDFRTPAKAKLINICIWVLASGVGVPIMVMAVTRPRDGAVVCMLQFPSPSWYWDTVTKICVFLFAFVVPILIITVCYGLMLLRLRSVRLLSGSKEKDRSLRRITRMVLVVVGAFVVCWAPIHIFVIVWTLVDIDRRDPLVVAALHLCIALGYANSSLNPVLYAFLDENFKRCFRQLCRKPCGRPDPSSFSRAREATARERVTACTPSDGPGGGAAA
* marks the source's active call; other numbers are inactive results; nt = no result shown. An excerpt weighted towards active compounds, which were near 2.5% of everything screened.

SMILES	Tb MetRS inh	A1 inh	NALP1 inh	MC4R ag barr	MC4R antagonist	NLRP3 yeast inh	MC4R barr ag	MOR-DOR barr ag
O=C(Cn1c(C(F)(F)F)nc2ccccc21)Nc1ccccc1N1CCOCC1	-0.6	0.2	6.2	-1.3	10.0	14.3	nt	nt
Cc1ccc(CNc2ncnc3c2cnn3-c2ccccc2)cc1	-1.2	0.1	26.1	6.2	-9.4	31.5	nt	nt
COc1cc(NC(=O)CSc2nc3ccccc3c(=O)n2C)ccc1NC(=O)c1ccco1	-0.3	-0.7	7.4	14.2*	20.0	-2.7	0.2	16.6
CC(=O)c1cccc(Oc2ncccn2)c1	-0.3	-0.4	12.8	1.0	12.2	3.6	nt	nt
Cc1cc(NC(=O)COc2ccc3oc4ccccc4c3c2)no1	-1.3	0.0	0.3	10.1*	2.8	13.5	1.4	2.4
Clc1cccc(-c2nc3nc4ccccc4nc3n2Cc2ccccc2)c1	0.7	-0.1	14.3	23.8*	6.5	5.0	1.0	4.6
O=C1CC(=O)N(CCNc2ncc(C(F)(F)F)cc2Cl)C(=O)N1	-0.6	0.9	-3.5	0.8	-6.0	-3.2	nt	nt
CC(C)c1ccc2[nH]c3nc(SCC(=O)NC4CC4)nnc3c2c1	-0.8	-0.7	14.1	1.6	2.1	9.2	nt	nt
COc1cc2nc(SCC(N)=O)n(CCC3=CCCCC3)c(=O)c2cc1OC	-0.1	0.0	18.7	12.1*	6.5	17.8	8.4*	5.9
Cc1cccc(C(=O)Oc2ccc(/C=N/NC(=O)c3ccc(O)cc3)cc2)c1	0.0	-0.7	3.5	16.3*	0.4	13.5	5.6	3.4
CCOc1cc(/C=N/N=C(\N)c2nonc2N)cc(Br)c1OCc1cccc2ccccc12	-0.9	6.4*	-0.9	30.7*	1.4	2.5	10.8*	7.6
O=C(NC(c1ccc(Cl)cc1)c1cccnc1)C1CCN(CCOc2ccc(Cl)cc2Cl)CC1 (stereo not drawn)	0.1	nt	nt	18.1*	4.0	nt	29.8*	13.0
O=C(Nn1c(O)c(C=C2N=c3ccccc3=N2)sc1=S)c1ccccc1	5.0	-0.7	-3.6	-3.0	-13.5	-9.7	nt	nt
COc1ccc(NC(=O)c2cccc3ccccc23)cc1OC	0.3	nt	nt	-1.0	9.7	nt	nt	nt
CCCCCCCCCCn1c2c(c(=N)c3c1CCC3)CCC2	0.0	-0.8	34.2*	17.4*	-10.3	42.7	10.9*	19.3*
O=C(Nc1ccc(C(F)(F)F)cc1-c1ccccc1)c1ccccc1	-0.6	0.4	-4.8	12.9*	-4.5	1.0	1.7	4.3
Clc1ccc(NCc2nnc3n2CCCCC3)cc1	-0.3	0.8	16.1	-1.3	2.8	2.5	nt	nt
COc1ccc(CNc2oc(COc3ccccc3Cl)nc2C#N)cc1	-0.1	0.0	10.2	6.6	6.1	16.2	nt	nt
COc1ccc(CN2CCn3ncc(C(=O)Nc4cc(C)cc(C)c4)c3C2=O)cc1	0.0	0.2	7.9	31.7*	5.2	21.9	-0.1	9.9
O=C(COC(=O)c1ccccc1Nc1ccccc1)NCc1ccccc1Cl	0.0	-0.2	33.0	16.3*	12.4	-3.5	10.5*	4.1
O=C(CCn1cnc2ccccc2c1=O)Nc1nc(-c2ccc(Br)cc2)cs1	-0.1	2.8	21.6	10.8*	19.9	16.1	5.8	35.0*
O=C1CC2CCCC(C1)S2=O (stereo not drawn)	0.0	nt	nt	-1.0	11.0	nt	nt	nt
CCN(CC(=O)NCc1cccs1)C(=O)c1cccc(S(=O)(=O)Nc2ccc(OC)cc2)c1	-0.1	0.1	nt	-1.5	11.9	13.8	nt	nt
CCCCCOc1ccc(CSCCNC(=S)Nc2ccccc2)cc1	0.1	-0.3	3.9	-0.5	8.2	23.2	nt	nt
Cc1ccccc1OCC(=O)NC(=S)Nc1cccc2cc(O)ccc12	-0.3	1.2	12.7	15.7*	6.4	29.1	22.6*	9.0
SMILES	Tb MetRS inh	A1 inh	NALP1 inh	MC4R ag barr	MC4R antagonist	NLRP3 yeast inh	MC4R barr ag	MOR-DOR barr ag
CCCCCCCNC(=O)C1(CC2CC(c3ccc(Cl)cc3)=NO2)CCNCC1 (stereo not drawn)	-0.6	0.2	10.1	9.7*	8.1	-2.2	24.4*	14.9
OC[C@@H](O)C(O)[C@@H](O)CO (stereo partly drawn)	-0.1	nt	nt	1.2	4.5	nt	nt	nt
Cc1ccc(S(=O)(=O)Nc2cccc(C(=O)NCC3(N4CCCCC4)CCCCC3)c2)cc1F	-0.2	0.2	nt	-0.9	9.5	7.9	nt	nt
COc1cc2nc(SCc3ccc(F)cc3)n(Cc3cccs3)c(=N)c2cc1OC	-0.2	1.4	3.6	2.0	-8.8	12.8	nt	nt
Cc1cccc(C)c1OCC(=O)Nc1cccc(S(=O)(=O)N2CCCCCC2)c1	0.2	nt	nt	-0.8	9.0	nt	nt	nt
N#C/C(=C\c1ccc(-c2ccc(F)cc2)o1)C(=O)Nc1nc(-c2cccs2)cs1	0.2	-1.3	22.4	38.7*	11.7	21.2	19.3*	1.2
Cc1cccc(C)c1-n1nnnc1C1(C)CCC(=O)N1Cc1cccs1 (stereo not drawn)	-1.5	nt	nt	nt	nt	nt	nt	nt
COc1cccc(-c2cnc3c(NC=O)cc(-c4cccc(C(=O)N(C)C)c4)cn23)c1	-0.3	nt	nt	30.5*	-10.8	nt	21.5*	1.2
CCCC[C@@H]1CNCCN1CCc1cc(C(F)(F)F)cc(C(F)(F)F)c1	0.0	1.1	nt	5.4	1.1	21.6	nt	nt
O=c1[nH]nnc2c1cnn2-c1ccccc1	-1.1	nt	nt	-2.0	3.9	nt	nt	nt
Cc1ccc(NC(=O)c2ccc(NCCc3ccccc3)c([N+](=O)[O-])c2)cc1F	0.3	-0.7	26.1	3.2	20.4	19.5	nt	nt
N=c1c2c3c(sc2ncn1Cc1ccco1)CCCCC3	-0.4	0.8	15.6	-2.1	3.3	21.4	nt	nt
CCOc1ccc(-n2nnnc2SCC(=O)c2ccccc2)cc1	-0.1	-1.4	4.6	16.0*	10.3	23.6	-2.8	1.6
Fc1ccccc1Sc1ccccc1CNC1=NCCN1	0.3	-0.9	42.4	-2.8	6.8	14.1	nt	nt
C=CCC[C@H](Cc1ccc(F)cc1)C(=O)OC[C@H](Cc1c[nH]c2ccccc12)NC(=O)[C@@H](CC=C)CC(=O)N[C@H](CO)Cc1ccccc1	-0.3	-0.7	nt	0.9	12.7	24.5	nt	nt
